Results taken from ChEMBL document CHEMBL1158703, “Psychopharmacological profile of the alkaloid psychollatine as a 5HT2A/C serotonin modulator” (2005).
Calls of active or inactive are those of the source.

How the values were obtained:
Mus musculus [1] = test: Anxiolytic activity against CF1 mouse assessed as suppression of oxotremorine-treated tremors at 3 mg/kg; assay type: functional, organism-based; set-up: dose 3 mg/kg
In short: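 Mice received treatment i.p. 30 min before oxotremorine 0.5 mg/kg in saline. Each mouse was then placed alone in a transparent cage immediately after injection and tremor was scored. Data given as median (interquartile range); Kruskal–Wallis then Mann–Whitney U against saline + oxotremorine.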

Mus musculus [2] = test: Antidepressant activity in CF1 mouse assessed as decrease in duration of immobility at 15 mg/kg during final 4 mins of the 6 mins session by forced swimming test; assay type: functional
Mus musculus [3] = test: Anticonvulsant activity against CF1 mouse assessed as protection against PTZ-induced convulsions at 0.8 mg/kg, ip for 60 mins; assay type: functional; details: route intraperitoneal
In short: (§1)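 Male adult CF1 mice (2 months at purchase, housed ≥2 weeks at 22 °C, 12 h light/dark). Drug given i.p. (0.1 mL/10 g); 30 min later PTZ 88 mg/kg s.c. Each mouse then observed singly for 60 min for clonic convulsions lasting >3 s. n = 10 per group. Fisher's exact test against vehicle (saline or 10% propylene glycol).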

Mus musculus [4] = test: Anticonvulsant activity against CF1 mouse assessed as protection against PTZ-induced convulsions at 20 mg/kg, ip for 60 mins; assay type: functional; details: route intraperitoneal; in short: as §1
Mus musculus [5] = test: Anxiolytic activity against CF1 mouse assessed as increase in number of head dips at 0.75 mg/kg after 30 mins in presence of picrotoxin by hole-board assay; assay type: functional, organism-based; set-up: dose 0.75 mg/kg
In short: (§2)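 Hole-board with photocell-counted head-dips; the board was marked into 16 squares of 10×10 cm. Male CF1 mice were acclimatised ≥1 h in dim light. Diazepam in 10% propylene glycol was given i.p. 30 min before testing. Picrotoxin 1 mg/kg i.p. was given 30 min before treatment. Head-dips, squares crossed and rearings were recorded over 5 min. N = 8–15, ANOVA then SNK.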

Mus musculus [6] = test: Anxiolytic activity against CF1 mouse assessed as increase in number of rearings at 0.75 mg/kg after 30 mins in presence of picrotoxin by hole-board assay; assay type: functional, organism-based; set-up: dose 0.75 mg/kg; in short: as §2
Mus musculus [7] = test: Anxiolytic activity against CF1 mouse assessed as increase in number of head dips at 0.75 mg/kg after 30 mins by hole-board assay; assay type: functional, organism-based; set-up: dose 0.75 mg/kg; in short: as §2
Mus musculus [8] = test: Anxiolytic activity against CF1 mouse assessed as increase in number of crossings at 0.75 mg/kg after 30 mins in presence of picrotoxin by hole-board assay; assay type: functional, organism-based; set-up: dose 0.75 mg/kg; in short: as §2
Mus musculus [9] = test: Effect on locomotory activity in CF1 mouse assessed as change in spontaneous activity at 0.75 and 0.85 mg/kg; assay type: functional, organism-based; set-up: dose 0.85 mg/kg
In short: (§3)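 Mice were habituated singly for 10 min in photocell activity cages and then dosed i.p. Diazepam was given in 10% propylene glycol. After 30 min, crossings were recorded for 15 min. n = 10–16, ANOVA then SNK.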

Mus musculus [10] = test: Anxiolytic activity against CF1 mouse assessed as increase in number of rearings at 0.75 mg/kg after 30 mins by hole-board assay; assay type: functional, organism-based; set-up: dose 0.75 mg/kg; in short: as §2
Mus musculus [11] = test: Effect on locomotory activity in CF1 mouse assessed as change in spontaneous activity at 3 to 30 mg/kg; assay type: functional, organism-based; in short: as §3
Mus musculus [12] = test: Anxiolytic activity against CF1 mouse assessed as increase in latency to enter in the dark compartment 0.85 mg/kg in presence of picrotoxin for 5 mins; assay type: functional, organism-based; set-up: dose 0.85 mg/kg
In short: (§4)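 Light/dark box with a small black compartment and a large white one lit at 400 lx. Male CF1 mice were acclimatised for ≥1 h under dim red light. Diazepam in 10% propylene glycol was given i.p. 30 min before testing. Picrotoxin 1 mg/kg i.p. in saline was given 30 min before treatment. Read-outs: latency to first entry and time spent in the light area. N = 8–22, ANOVA then SNK.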

Mus musculus [13] = test: Anxiolytic activity against CF1 mouse assessed as increase in number of crossings at 0.75 mg/kg after 30 mins by hole-board assay; assay type: functional, organism-based; set-up: dose 0.75 mg/kg; in short: as §2
Mus musculus [14] = test: Anxiolytic activity against CF1 mouse assessed as increase in time spent in light compartment at 0.85 mg/kg for 5 mins; assay type: functional, organism-based; set-up: dose 0.85 mg/kg; in short: as §4
Mus musculus [15] = test: Anxiolytic activity against CF1 mouse assessed as increase in latency to enter in the dark compartment 0.85 mg/kg for 5 mins; assay type: functional, organism-based; set-up: dose 0.85 mg/kg; in short: as §4
Mus musculus [16] = test: Anxiolytic activity against CF1 mouse assessed as increase in time spent in light compartment at 0.85 mg/kg in presence of picrotoxin for 5 mins; assay type: functional, organism-based; set-up: dose 0.85 mg/kg; in short: as §4
Mus musculus [17] = test: Effect on long term memory of CF1 mouse assessed as reduction in step down latency at 0.15 mg/kg by passive avoidance test; assay type: functional
In short: (§5)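 Step-down inhibitory avoidance in male CF1 mice. Training used a 0.3 mA scrambled footshock for 15 s on stepping down. The test session was 24 h later without shock, with a 300 s cutoff. For acquisition effects, drug (MK-801 or diazepam in 10% propylene glycol, i.p.) was given 30 min before training; the post-training group was dosed immediately after training. N = 20, medians (IQR).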

Mus musculus [18] = test: Effect on long term memory of CF1 mouse assessed as reduction in latency during aquisition at 0.15 mg/kg by passive avoidance test; assay type: functional; in short: as §5
Mus musculus [19] = test: Effect on short term memory of CF1 mouse assessed as reduction in step down latency at 0.15 mg/kg by passive avoidance test; assay type: functional
Mus musculus [20] = test: Antidepressant activity in CF1 mouse assessed as decrease in duration of immobility at 0.15 mg/kg during final 4 mins of the 6 mins session by forced swimming test; assay type: functional
In short: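 Male adult CF1 mice, dosed i.p. Each mouse made to swim for 6 min in a 30 cm diameter cylinder holding 20 cm of water at 25 ± 1 °C. Immobility time was scored over the last 4 min. N = 10 per group, mean ± SEM, ANOVA against saline.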

Mus musculus [21] = test: Effect on short term memory of CF1 mouse assessed as reduction in latency during aquisition at 0.15 mg/kg by passive avoidance test; assay type: functional

Structure (SMILES): CN1[C@@H]2C[C@@H](OC(=O)[C@H](CO)c3ccccc3)C[C@H]1[C@@H]1O[C@@H]12
- Activity (Mus musculus [1]): Active

Structure (SMILES): CN(C)CCCN1c2ccccc2CCc2ccccc21 [IMIPRAMINE]
- Activity (Mus musculus [2]): 46.05 s

Structure (SMILES): CCC1(c2ccccc2)C(=O)NC(=O)NC1=O [PHENOBARBITAL]
- Activity (Mus musculus [3]): 10%
- Activity (Mus musculus [4]): 0%

Structure (SMILES): CN1C(=O)CN=C(c2ccccc2)c2cc(Cl)ccc21 [DIAZEPAM]
- Activity (Mus musculus [5]): inactive
- Activity (Mus musculus [6]): inactive
- Activity (Mus musculus [7]): Active
- Activity (Mus musculus [3]): 10%
- Activity (Mus musculus [8]): inactive
- Activity (Mus musculus [4]): 0%
- Activity (Mus musculus [9]): inactive
- Activity (Mus musculus [10]): Active
- Activity (Mus musculus [11]): inactive
- Activity (Mus musculus [12]): inactive
- Activity (Mus musculus [13]): Active
- Activity (Mus musculus [14]): Active
- Activity (Mus musculus [15]): Active
- Activity (Mus musculus [16]): inactive

Structure (SMILES): C[C@]12N[C@H](Cc3ccccc31)c1ccccc12 [DIZOCILPINE]
- Activity (Mus musculus [17]): 6.2 s
- Activity (Mus musculus [18]): 6 s
- Activity (Mus musculus [19]): 16.5 s
- Activity (Mus musculus [20]): 33.36 s
- Activity (Mus musculus [21]): 8.4 s
